Here are results for 2 compounds from ChEMBL document CHEMBL1649328, “Assessment of pandemic and seasonal influenza A (H1N1) virus susceptibility to neuraminidase inhibitors in three enzyme activity inhibition assays” (Antimicrob Agents Chemother, 2010).

What all share (type): functional, organism-based
Experiment [1] relates to Influenza A virus. Kind of experiment: Antiviral activity against influenza A (A/Hong Kong/2369/2009 (H1N1)) virus harboring neuraminidase H275Y mutant after 30 mins by MUNANA substrate based fluorometric assay. The procedure, abridged:
(§1)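 Fluorometric NA inhibition with MUNANA (100 μM final). Titrated virus in NA-Star buffer (26 mM MES, 4 mM CaCl2, pH 6.0) was preincubated with ten half-log inhibitor dilutions (0.03–1,000 nM final) for 30 min at 37°C, then with substrate for 30 min at 37°C. The reaction was stopped with 0.1 M glycine in 25% ethanol, pH 10.7, and 4-methylumbelliferone was read at ex 365/em 450 nm. IC50 came from a Vmax·[1−x/(K+x)] fit, mean of ≥3 experiments.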

Experiment [2] relates to Influenza A virus. Kind of experiment: Antiviral activity against influenza A (A/Osaka/180/2009 (H1N1)) virus harboring neuraminidase H275Y mutant after 30 mins by NA-star substrate based chemiluminescent assay. Summed up:
(§2)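 Titrated virus in NA-Star buffer (26 mM MES, 4 mM CaCl2, pH 6.0) was preincubated with ten half-log inhibitor dilutions (0.03–1,000 nM final) for 30 min at 37°C, then with substrate for 30 min at room temperature. Accelerator solution was added and luminescence read for 0.1 s. IC50 came from a Vmax·[1−x/(K+x)] fit, mean of ≥3 experiments.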

In experiment [3] the test system is Influenza A virus. Kind of experiment: Antiviral activity against influenza A (A/Osaka/180/2009 (H1N1)) virus harboring neuraminidase H275Y mutant after 16 to 18 hrs by fetuin substrate based colorimetric assay. The procedure, abridged: (§3)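 Colorimetric NA inhibition with fetuin substrate. Virus was diluted in NA-Star buffer (26 mM MES, 4 mM CaCl2, pH 6.0) to give OD549 of 0.4–0.8 after 18 h. It was preincubated with ten half-log inhibitor dilutions (0.03–1,000 nM final) for 1 h at 37°C, then with fetuin (5.5 mg/ml final) for 16–18 h at 37°C. Released sialic acid was read at 549 nm after periodate/TBA reaction and butanol extraction. IC50 came from a Vmax·[1−x/(K+x)] fit, mean of ≥2 experiments.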

Experiment [4] has as its system Influenza A virus. The experiment in a line: Antiviral activity against influenza A (A/Singapore/57/2009 (H1N1)) virus harboring neuraminidase H275Y mutant after 16 to 18 hrs by fetuin substrate based colorimetric assay. The procedure, abridged: as §3
Experiment [5] relates to Influenza A virus. The experiment in a line: Antiviral activity against influenza A (A/Montana/02/2009 (H1N1)) virus harboring neuraminidase H275Y mutant after 30 mins by NA-star substrate based chemiluminescent assay. Summed up:
as §2

The subject of experiment [6] is Influenza A virus. Kind of experiment: Antiviral activity against influenza A (A/Washington/29/2009 (H1N1)) virus harboring neuraminidase H275Y mutant after 30 mins by MUNANA substrate based fluorometric assay. The procedure, abridged:
as §1

Experiment [7] concerns Influenza A virus. Kind of experiment: Antiviral activity against influenza A (A/Hong Kong/2369/2009 (H1N1)) virus harboring neuraminidase H275Y mutant after 30 mins by NA-star substrate based chemiluminescent assay. Summed up: as §2
For experiment [8], the system named is Influenza A virus. The experiment in a line: Antiviral activity against influenza A (A/Singapore/57/2009 (H1N1)) virus harboring neuraminidase H275Y mutant after 30 mins by MUNANA substrate based fluorometric assay. Summed up: as §1
Experiment [9] deals with Influenza A virus. The experiment in a line: Antiviral activity against influenza A (A/Washington/29/2009 (H1N1)) virus harboring neuraminidase H275Y mutant after 16 to 18 hrs by fetuin substrate based colorimetric assay. Summed up:
as §3

For experiment [10], the system named is Influenza A virus. Kind of experiment: Antiviral activity against influenza A (A/Montana/02/2009 (H1N1)) virus harboring neuraminidase H275Y mutant after 16 to 18 hrs by fetuin substrate based colorimetric assay. The procedure, abridged:
as §3

For experiment [11], the system named is Influenza A virus. The experiment in a line: Antiviral activity against influenza A (A/Singapore/57/2009 (H1N1)) virus harboring neuraminidase H275Y mutant after 30 mins by NA-star substrate based chemiluminescent assay. Summed up:
as §2

Experiment [12] has as its system Influenza A virus. The experiment in a line: Antiviral activity against influenza A (A/Hong Kong/2369/2009 (H1N1)) virus harboring neuraminidase H275Y mutant after 16 to 18 hrs by fetuin substrate based colorimetric assay. Summed up: as §3
In experiment [13] the test system is Influenza A virus. The experiment in a line: Antiviral activity against influenza A (A/North Carolina/01/2009 (H1N1)) virus harboring neuraminidase H275Y mutant after 30 mins by MUNANA substrate based fluorometric assay. Summed up:
as §1

In experiment [14] the test system is Influenza A virus. The experiment in a line: Antiviral activity against influenza A (A/Montana/02/2009 (H1N1)) virus harboring neuraminidase H275Y mutant after 30 mins by MUNANA substrate based fluorometric assay. Summed up:
as §1

Experiment [15] relates to Influenza A virus. The experiment in a line: Antiviral activity against influenza A (A/North Carolina/01/2009 (H1N1)) virus harboring neuraminidase H275Y mutant after 30 mins by NA-star substrate based chemiluminescent assay. Summed up: as §2
The test system of experiment [16] is Influenza A virus. Kind of experiment: Antiviral activity against influenza A (A/Washington/29/2009 (H1N1)) virus harboring neuraminidase H275Y mutant after 30 mins by NA-star substrate based chemiluminescent assay. The procedure, abridged: as §2
Experiment [17] has as its system Influenza A virus. Kind of experiment: Antiviral activity against influenza A (A/North Carolina/01/2009 (H1N1)) virus harboring neuraminidase H275Y mutant after 16 to 18 hrs by fetuin substrate based colorimetric assay. The procedure, abridged: as §3
Experiment [18] relates to Influenza A virus. Kind of experiment: Antiviral activity against influenza A (A/Osaka/180/2009 (H1N1)) virus harboring neuraminidase H275Y mutant after 30 mins by MUNANA substrate based fluorometric assay. Summed up:
as §1

In general, IC50 refers to the midpoint of a concentration-inhibition curve. For the compound `CC(=O)N[C@H]1[C@H]([C@H](O)[C@H](O)CO)OC(C(=O)O)=C[C@@H]1NC(=N)N` [ZANAMIVIR], the IC50 turned out to be 1.02 nM in [1]; 0.35 nM in [2]; 3.17 nM in [3]; 2.83 nM in experiment [4]; 0.42 nM in experiment [5]; 0.83 nM in [6]. The IC50 in [7] was found to be 0.43 nM; in experiment [8] it was 1 nM; in [9] it was 2.66 nM; in experiment [10], 2.38 nM; in experiment [11] it was 0.4 nM; in experiment [12], 3.61 nM. In addition, the IC50 in experiment [13] was 1.16 nM; in experiment [14], 1.15 nM; in [15] it was 0.42 nM; in experiment [16], 0.51 nM; in experiment [17], 1.96 nM; in [18] it was 1.29 nM.

Consider `CO[C@@H]([C@@H]1OC(C(=O)O)=C[C@H](NC(=N)N)[C@H]1NC(C)=O)[C@H](O)CO` [LANINAMIVIR], for which the IC50 was 1.08 nM in experiment [1]; 0.48 nM in experiment [2]; 3.32 nM in experiment [3]; 1.12 nM in experiment [4]; 0.34 nM in experiment [5]; 1.19 nM in experiment [6]. Also, the IC50 in [7] came to 0.78 nM; in experiment [8], 0.87 nM; in experiment [9], 2.14 nM; in [10], 0.82 nM; in experiment [11], 0.74 nM; in [12] it was 2.16 nM. For the same compound, the concentration for half-maximal inhibition (IC50) in experiment [13] turned out to be 0.92 nM; in experiment [14], 1.05 nM; in experiment [15] it was 0.34 nM; in [16], 0.82 nM; in experiment [17], 0.89 nM; in [18], 1.43 nM.
